From ChEMBL document CHEMBL2169769, “Synthesis and biological characterization of protease-activated prodrugs of doxazolidine” (J Med Chem, 2012)

Experiments:
[1] = Cytotoxicity against doxorubicin-resistant human NCI-ADR-RES.cells incubated for 24 hrs measured after 5 days in presence of 0.2 U human plasmin; type: functional, cell-based
Procedure, shortened: (§1)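 Cells seeded 1000/well, adhered overnight, then serum-free medium with or without plasmin, trypsin, cathepsin B or papain (0.2 U/well), aprotinin (5 µM) or protease inhibitor cocktail (1X). Prodrug 2000–1 nM final, 24 h; then complete medium up to 5 days or control 80% confluence. Formalin fixed, crystal violet, A582; % of control fit to variable-slope sigmoid for IC50.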

[2] = target: Cathepsin B (Homo sapiens) (UniProt P07858); test: Activity of human cathepsin B assessed as compound hydrolysis measuring enzyme specific activity at 50 uM at pH 6.5 in PBS buffer containing 10 mM N-acetylcysteine by RP-HPLC
Procedure, shortened: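 Specific activity from hydrolysis time courses at 37 °C with 50 µM substrate. Plasmin in PBS pH 7.4; cathepsin B diluted two-fold in PBS-NAC, reacted in PBS-NAC (10 mM N-acetylcysteine) pH 6.5. Ethanol-quenched aliquots, protein precipitated at −20 °C, RP-HPLC at 480 nm tracking dox release. Linear least-squares slope used; 1 U = 1 µM substrate hydrolysed per min.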

[3] = Cytotoxicity against human L3.5.cells incubated for 24 hrs measured after 5 days in presence of 0.2 U human plasmin; type: functional, cell-based; procedure, shortened: as §1
MIA PaCa-2 [4] = test: Drug uptake in human MIAPaCa2 cells increase in compound uptake-induced anthracycline fluorescence in absence of plasmin at 0.5 uM up to 5 hrs by flow cytometry relative to untreated control; type: ADME, cell-based; conditions: mia paca-2, 5 h
Procedure, shortened: (§2)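 MCF-7 or MiaPaCa-2 plated 250,000/well, adhered overnight, switched to serum-free medium with 0.5 µM prodrug alone or plus 0.2 U human plasmin (final) for up to 5 h. Trypsinised cells read by flow cytometry (FL3) for anthracycline fluorescence; mean values expressed as fold over untreated cells.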

MCF7 [5] = test: Cytotoxicity against human MCF7 cells incubated for 24 hrs measured after 5 days; type: functional, cell-based; procedure, shortened: as §1
[6] = Prodrug conversion assessed as release dozax at 50 uM at pH 7.4 in PBS buffer in absence of human plasmin after 24 hrs by RP-HPLC; type: ADME; conditions: pH 7.4, 24 h
Procedure, shortened: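 Enzyme-free control: 50 µM prodrug in PBS at 37 °C over 24 h, RP-HPLC monitoring dox at 480 nm.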

HEK-293T = test: Cytotoxicity against human HEK293T cells incubated for 24 hrs measured after 5 day; type: cell-based; procedure, shortened: as §1
MCF7 [7] = test: Cytotoxicity against human MCF7 cells incubated for 24 hrs measured after 5 days in presence of complete protease inhibitor cocktail; type: functional, cell-based; procedure, shortened: as §1
MIA PaCa-2 [8] = test: Cytotoxicity against human MIAPaCa2 cells incubated for 24 hrs measured after 5 days in presence of 0.2 U cathepsin B; type: functional, cell-based; procedure, shortened: as §1
[9] = Cytotoxicity against doxorubicin-resistant human NCI-ADR-RES cells incubated for 24 hrs measured after 5 day; type: functional, cell-based; procedure, shortened: as §1
MCF7 [10] = test: Cytotoxicity against human MCF7 cells incubated for 24 hrs measured after 5 days in presence of 0.2 U trypsin; type: functional, cell-based; procedure, shortened: as §1
Bos taurus = species: Bos taurus; test: Activity of bovine trypsin assessed as enzyme specific activity for compound hydrolysis
Procedure, shortened: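 50 µM prodrug incubated at 37 °C with enzyme: trypsin in PBS; papain diluted two-fold in PBS-NAC (PBS + 10 mM N-acetylcysteine), reacted in PBS-NAC pH 6.5. Aliquots quenched in equal volume ethanol, −20 °C ≥2 h, centrifuged; supernatant RP-HPLC at 480 nm for substrate loss and dox gain. Slope of linear fit gives activity; 1 U = 1 µM prodrug hydrolysed per min.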

MIA PaCa-2 [11] = test: Drug uptake in human MIAPaCa2 cells increase in compound uptake-induced anthracycline fluorescence in presence of plasmin at 0.5 uM after 4 to 5 hrs by flow cytometry relative to untreated control; type: ADME, cell-based; conditions: mia paca-2, 0.5 µM; procedure, shortened: as §2
Homo sapiens = species: Homo sapiens; test: Selectivity ratio of catalytic efficiency of human plasmin to catalytic efficiency of human cathepsin B
Procedure, shortened: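 Michaelis–Menten kinetics with human enzymes and substrate at 10–400 µM, 37 °C. Plasmin: 0.2 U in PBS pH 7.4 for 4 min. Cathepsin B: 0.08 U in PBS with 10 mM N-acetylcysteine, pH 6.5, for 20 min. Quenched with ethanol, held at −20 °C ≥2 h, centrifuged. Dox release read by RP-HPLC at 480 nm. Rates (µM/min) fit by non-linear least squares; triplicate.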

MIA PaCa-2 [12] = test: Cytotoxicity against human MIAPaCa2 cells incubated for 24 hrs measured after 5 days in presence of 5 uM aprotinin; type: functional, cell-based; procedure, shortened: as §1
MIA PaCa-2 [13] = test: Cytotoxicity against human MIAPaCa2 cells incubated for 24 hrs measured after 5 days in presence of 0.2 U papain; type: functional, cell-based; procedure, shortened: as §1
MCF7 [14] = test: Cytotoxicity against human MCF7 cells incubated for 24 hrs measured after 5 days in presence of 5 uM aprotinin; type: functional, cell-based; procedure, shortened: as §1
MIA PaCa-2 [15] = test: Cytotoxicity against human MIAPaCa2 cells incubated for 24 hrs measured after 5 days in presence of 0.2 U plasmin; type: functional, cell-based; procedure, shortened: as §1
[16] = Cytotoxicity against human L3.5 cells incubated for 24 hrs measured after 5 day; type: functional, cell-based; procedure, shortened: as §1
[17] = Cytotoxicity against human L3.6PL cells incubated for 24 hrs measured after 5 days in presence of 0.2 U human plasmin; type: functional, cell-based; procedure, shortened: as §1

**Q.** Which results are given for `COc1cccc2c1C(=O)c1c(O)c3c(c(O)c1C2=O)C[C@@](O)(C(=O)CO)C[C@@H]3O[C@H]1C[C@H]2[C@H](OCN2C(=O)OCc2ccc(NC(=O)[C@H](CCCCN)NC(=O)[C@H](Cc3ccccc3)NC(=O)[C@@H](C)NC(=O)CNC(C)=O)cc2)[C@H](C)O1.O=P(O)(O)O`?
**A.** IC50 [1]: 11.7 nM; Activity [2]: 1040 U/mg; IC50 [3]: 2.63 nM; fold change (FC) (MIA PaCa-2 [4]): 2; IC50 (MCF7 [5]): 200 nM; Stability [6]: Stable; IC50 (HEK-293T): 200 nM; IC50 (MCF7 [7]): 251 nM; IC50 (MIA PaCa-2 [8]): 158 nM; IC50 [9]: 912 nM; IC50 (MCF7 [10]): 31.6 nM; Activity (Bos taurus): 4340 U/mg; fold change (FC) (MIA PaCa-2 [11]): 7; Ratio (Homo sapiens): > 3; IC50 (MIA PaCa-2 [12]): 282 nM; IC50 (MIA PaCa-2 [13]): 69.2 nM; IC50 (MCF7 [14]): 295 nM; IC50 (MIA PaCa-2 [15]): 23.4 nM; IC50 [16]: 224 nM; IC50 [17]: 3.16 nM
